# Source: PubChem BioAssay
# The full list was thinned out, with hits kept by preference.
# CHOP inhibitor – blocks CHOP induction under ER stress | CHO-K1 CHOP-promoter luciferase, tunicamycin-induced, 15-18 h | inhibition, % at 10 µM | 220,000 compounds, 3.8% hits | AID 2732;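 active = compounds that reduced the stress-induced luciferase reporter signal by more than about 70% of percent inhibition, limit read from the data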
# PvdQ acylase – P. aeruginosa PvdQ acylase inhibition. purified PvdQ acylase, fluorescence plate reader. 340,000 compounds, 0.063% hits. inhibition, % at 10 µM; in the data active = inhibition above about 30%, passing the limit was not always enough
# XBP1 UPR activ – adaptive UPR (XBP1) activation; CHO-XBP1 luciferase reporter, IRE1-XBP1 UPR activation, luminescence; percent of tunicamycin response, DMSO as zero; activation, % at 20 µM; 330,000 compounds, 0.33% hits;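 active = versus positive control, 20 µM dose yields 30% or more activation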
#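 Material: CHO cell line with stable XBP1 luciferase reporter; schedule: 16-18 h cell attachment at 37 °C, then 6 h compound exposure; signal: glow luminescence from Steady-Glo reagent; medium: serum-containing F12 medium, 10% FBS; benchmarks: tunicamycin 10 µg/mL and vehicle-only wells; read-out: percent activation relative to tunicamycin reference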
# UPR CHOP act – apoptotic UPR (CHOP) activation. 330,000 compounds, 0.34% hits. CHO-CHOP luciferase reporter, luminescence; percent of tunicamycin response over DMSO baseline. activation, % at 10 µM. AID 449763;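 active = at 10 µM dose, activation of 40% or more, normalized to positive control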
#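 Assay system: CHO cells with stable CHOP pathway luciferase reporter; Buffer or medium: F12 plus 10% serum; Times: 16-18 h cell attachment, then 6 h compound exposure, 37 °C; Signal: luciferase luminescence; Read-out basis: percent activation relative to tunicamycin control; Control set: tunicamycin high control, DMSO low control.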
# CHOP inh conf – confirmation of CHOP induction inhibitors | shares compounds with CHOP inhibitor | CHO-CHOP promoter luciferase reporter, tunicamycin-induced, luminescence | inhibition, % at 10 µM | 2,100 compounds, 45% hits | AID 504437;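 active = mean of three repeat readings of reporter signal inhibition above a set limit, cut at about 70% in these data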
# Numbers stand for hits; n = inactive; x = not tested or not shown.
SMILES,CHOP inhibitor,PvdQ acylase,XBP1 UPR activ,UPR CHOP act,CHOP inh conf
c1csc(C2Nc3cccc4cccc(c34)N2)c1,97,n,n,n,n
CCOc1ccc2ccccc2c1C(=O)NCC(c1ccc(N(C)C)cc1)N(C)C (centres undefined),x,n,n,n,x
CCc1nn(C(CC)C(=O)NCC(C)c2ccccc2)c(=O)c2cc3occc3n12 (centres undefined),x,n,n,n,x
Cc1cc(NC(=O)CCC(=O)N(c2cccc(F)c2)C(C(=O)NC2CCCC2)c2ccccc2)no1 (centres undefined),x,n,n,n,x
NC(=O)CC(NC(=O)Cc1cccc2ccccc12)c1ccc(NCc2ccc(F)cc2)c([N+](=O)[O-])c1 (centres undefined),105,n,n,n,108
Cc1nc(SCC(=O)Nc2ccc(C)c(F)c2)c2oc3ccccc3c2n1,102,n,n,n,110
Cc1cccc(OCC(=O)N/N=C\C=C\c2ccc3c(c2)OCO3)c1C,97.8,n,n,n,95.0
Nc1ccc(SC(F)(F)F)cc1C(=O)c1ccccc1,103.5,n,n,n,110.9
CS(=O)(=O)c1nc(-c2ccc(F)cc2)cc(C(F)(F)F)n1,106.1,n,x,x,110.1
COc1ccc2nc(Nc3nc(CSc4nc5ccccc5[nH]4)cc(=O)[nH]3)nc(C)c2c1,102,n,n,n,103
O=C(O)c1cccc(COc2ccc(CO)cc2Cl)c1,97,n,n,n,121
COc1ccccc1NC(=O)CSc1nc(=O)n2cc(C)ccc2n1,x,n,n,n,x
Cc1ccc(-c2nnn(CC(=O)N(Cc3cccs3)C(C(=O)NC(C)(C)C)c3ccco3)n2)o1 (centres undefined),n,n,n,n,x
COc1ccc(CCn2c(C)cc(C(=O)CN3C(=O)C(=O)N(C4CCCC4)C3=O)c2C)cc1OC,x,n,n,n,x
O=C(Nc1ccc(Br)c(C(F)(F)F)c1)c1ccc(C(F)(F)F)cc1,101.8,x,n,n,98.1
Cc1ccc(-c2nn(C)c(=O)c3ccccc23)cc1CNC(=O)Cn1nc(-c2ccccc2)c2ccccc2c1=O,97.2,x,x,x,78.5
Nc1ccc2c(c1)C(=O)C(=O)c1ccccc1-2,x,n,n,n,140
Cc1cc(N=Nc2c(O)c3ccccc3[nH]c2=O)ccc1N=Nc1ccc(C(=O)N(C)C)cc1,105,n,n,n,n
CN(C)c1ccc(Sc2nnc(NC(=O)Nc3ccc(Cl)cc3Cl)s2)cc1,100,n,n,n,n
CCOC(=O)c1cnc(SCC(=O)Nc2ccc(N3CCOCC3)c(Cl)c2)nc1N,n,n,n,n,x
O=C(Nc1ccc2c(c1)OCCO2)c1cc(-c2ccccn2)nc2ccc(Br)cc12,101,n,n,n,n
NC(=S)N1N=C(c2ccccc2)CC1=O,x,n,x,x,x
O=C1N/C(=C/c2cccn2-c2ccccc2)C(=O)N1Cc1ccc(F)cc1,n,n,n,n,x
O=[N+]([O-])c1ccc(OCn2cncn2)cc1,x,n,n,n,x
COc1ccc(CC(=O)Nc2cccc(-c3nnc(-c4ccco4)o3)c2)cc1,n,n,n,n,x
SMILES,CHOP inhibitor,PvdQ acylase,XBP1 UPR activ,UPR CHOP act,CHOP inh conf
Cc1ccccc1CS(=O)(=O)c1nnc([C@H](CC(C)C)NC(=O)OC(C)(C)C)o1,108,n,n,n,123
Cc1cccc(N2CCN(CC(=O)Nc3ccc(S(=O)(=O)N4CCOCC4)cc3)CC2)c1C,x,n,n,n,x
COc1cccc(OC)c1C(=O)NC(C)C12CC3CC(CC(C3)C1)C2 (centres undefined),n,n,n,n,x
O=S(=O)(/C(=C/c1ccc(C(F)(F)F)cc1)c1nc2ccccc2[nH]1)c1ccccc1,109,n,x,x,134
CCCOC(=O)CSc1nnc(-c2ccc(Cl)cc2Cl)o1,98,n,n,n,n
O=C(NNC(=O)c1ccccc1F)c1ccc(S(=O)(=O)N2CCCCC2)cc1,x,n,n,n,x
Cc1cccc(C)c1Nc1nnc(SCC(=O)Nc2ncc(C(F)(F)F)cc2Cl)s1,n,n,n,n,x
COc1cc(/C=N/NC(=O)c2ccc(CN3C(=O)c4cccc5cccc3c45)cc2)cc(OC)c1O,n,n,n,n,x
O=C(C1=C(c2ccccc2)C(=O)c2ccccc2C1=O)c1ccccc1,104,n,x,x,112
O=C(NCc1ccc2c(c1)OCO2)c1ccc(Br)cc1,x,n,n,n,x
O=C1C2C3C=CC(CC3)C2C(=O)N1/N=C/c1ccccc1O (centres undefined),n,n,n,n,x
COC(=O)c1ccc2c(=O)n(CCCCCC(=O)N3CCN(c4ccccc4)CC3)c(=O)[nH]c2c1,105,n,n,n,113
CC(C)(C)c1ccc(-c2c(C#N)c(N)nc3c2CCCC3)s1,n,n,n,n,x
CCc1c(C)sc(NC(=O)CSc2nc3c(c(C(F)(F)F)n2)CCc2ccccc2-3)c1C#N,97,n,n,n,72
Cc1cccc(/C=N/NC(=O)Cc2ccc(Cl)cc2)c1O,x,n,n,n,x
CCOC(=O)C1=C(O)/C(=C\c2ccc(CNC(=O)C(=O)Nc3ccc(C)c(C)c3)o2)N=C1C,109,x,x,x,n
O=C(OCC(=O)N1CCC(Cc2ccccc2)CC1)c1ccccc1O,x,n,n,n,x
COc1cc(OC)c(/C=N/NC(=O)c2ccncc2)cc1Br,n,n,n,n,x
O=[N+]([O-])c1ccc(NC(=S)NCCc2ccc(Cl)cc2)cc1,105,n,n,n,94
CCOC(=O)c1c(CC(C)C)csc1NC=O,99,n,n,n,n
O=C(OCC(F)(F)F)c1cccc(COc2ccc3ccccc3c2)c1,97,n,n,n,116
CC1CCN(c2ccc(NC(=O)C3CCCN3S(=O)(=O)c3ccc(F)cc3)cc2)CC1 (centres undefined),x,n,n,n,x
CCCCn1c(NS(=O)(=O)c2ccccc2)c(S(=O)(=O)c2ccc(C)cc2)c2nc3ccccc3nc21,99,n,x,x,76
CC(=O)Cn1ncc(Br)c(Br)c1=O,105,n,x,x,n
CCCCn1c(-c2nonc2N)nc2ccccc21,100,n,n,n,n
SMILES,CHOP inhibitor,PvdQ acylase,XBP1 UPR activ,UPR CHOP act,CHOP inh conf
Cc1ccc(NC(=S)N/C(=N/S(=O)(=O)c2ccccc2)c2ccccc2)cc1,n,n,n,n,x
CCOCCCNC(=O)/C(C#N)=C/c1ccc([N+](=O)[O-])o1,107,n,n,n,n
C=CCOC(=O)C1=C(C)NC(SCC(=O)Nc2ccccc2)=C(C#N)C1c1ccco1 (centres undefined),104,n,n,n,116
C/C(=N\NC(=O)COc1ccccc1-c1ccccc1)c1ccc(O)cc1O,104,n,n,n,n
CC(C)(C)c1ccc(OCCOc2ccc(C(C)(C)C)cc2NC=O)c(NC=O)c1,n,n,n,n,x
COCc1ccc(-c2c(-c3cc(OC)cc(OC)c3)oc(=O)c3cc(OC)c(OC)cc23)cc1,x,n,n,n,x
Cc1nn(-c2ccccn2)c2nc(-c3cccs3)cc(C(=O)NCc3ccco3)c12,n,n,n,n,x
COc1cc(OC)cc(C(=O)NNC(=O)c2ccccn2)c1,n,n,n,n,x
CCn1c(Cc2ccccc2)nnc1SCC(=O)Nc1ccccc1O,n,n,n,n,x
CC1CCN(C(=O)CCNS(=O)(=O)c2ccc(Cl)cc2)CC1,x,n,n,n,x
COc1ccccc1CCc1nnc(CCC(=O)NCCCOc2cccnc2)o1,n,n,n,n,x
